The text below walks through data of ChEMBL document CHEMBL1141421, “Chemical transformation and biological activities of ambrein, a major product of ambergris from Physeter macrocephalus (sperm whale)” (J Nat Prod, 2007).

The nature of series [1]: Antiinflammatory activity assessed as inhibition of fMLP-induced elastase release in human neutrophils at 10 ug/mL relative to control. In kind it is functional, cell-based, Neutrophil. A digest of the protocol:
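Neutrophils (6 × 10⁵/mL) supplemented with MeO-Suc-Ala-Ala-Pro-Val-p-nitroanilide (100 µM) elastase substrate, equilibrated 2 min at 37 °C, then exposed to test sample for 5 min. Stimulation with FMLP (100 nM)/cytochalasin B (0.5 µg/mL); elastase release followed continuously as absorbance change at 405 nm. DMSO-treated cells served as the 100% reference.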

Series [2] is described as follows: Cytotoxicity against human A549 cells by MTT assay. The note with it: read-out: ED50 (the source's name). In kind it is cell-based. An outline of the steps:
(§1)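 MTT read-out on human tumour cells: Hepa59T/VGH liver carcinoma, WiDr colon adenocarcinoma, A-549 lung carcinoma and MCF-7 breast adenocarcinoma. ED50 taken as the sample concentration giving 50% lower absorbance than untreated cells.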

A short description of series [3]: Cytotoxicity against human WiDr cells by MTT assay. In kind it is cell-based. The following applies: read-out: ED50 (the source's name). A digest of the protocol: as §1
The nature of series [4]: Cytotoxicity against human MCF7 cells by MTT assay. In kind it is cell-based. The note with it: read-out: ED50 (the source's name). An outline of the steps: as §1
Series [5] can be described thus: Cytotoxicity against human hepa59T/VGH cells by MTT assay. In kind it is cell-based, Hepa 59T/VGH. The following applies: read-out: ED50 (the source's name). A digest of the protocol: as §1

Converted amounts (≈) assume the structure as drawn.

Regarding `C=C1CCCC(C)(C)[C@@H]1C[C@@H](O)/C(C)=C/CC[C@@H]1[C@@]2(C)CCCC(C)(C)[C@@H]2CC[C@@]1(C)O`, in series [1], the “Elastase release (% of DMSO control)” value is recorded as 79.3%. The CC50 in series [2], in series [3], in series [4] and in series [5] was above 10 µg/mL each time.

For the compound `C=C1CCCC(C)(C)[C@@H]1CC/C(=C\CC[C@@H]1[C@@]2(C)CCCC(C)(C)[C@@H]2CC[C@@]1(C)O)CO`, the “Elastase release (% of DMSO control)” value in series [1] was 74.4%. Besides, the CC50 in series [2], in series [3], in series [4] and in series [5] was above 10 µg/mL in each case.

For `C=C1CCCC(C)(C)[C@@H]1C/C=C(\C)[C@H]1CC[C@@H]2[C@@]3(C)CCCC(C)(C)[C@@H]3CC[C@@]2(C)O1`, the “Elastase release (% of DMSO control)” value in series [1] was determined as 92.2%. The CC50 in series [2], in series [3], in series [4] and in series [5] was above 10 µg/mL in each case.

For `C=C1CCCC(C)(C)[C@@H]1C[C@@H]1O[C@]2(C)CC[C@H]3C(C)(C)CCC[C@]3(C)[C@H]2CC/C=C\1C`, in series [1], the “Elastase release (% of DMSO control)” value was 82%. For the same compound, the CC50 in series [2], in series [3], in series [4] and in series [5] was above 10 µg/mL in each case.

`C=C1CCCC(C)(C)[C@@H]1CCC(C)=O`: the CC50 in series [2], in series [3], in series [4] and in series [5] was above 10 µg/mL throughout.

Consider `C=C1CCCC(C)(C)[C@@H]1C[C@H](OC(=O)c1ccccc1)/C(C)=C/CC[C@@H]1[C@@]2(C)CCCC(C)(C)[C@@H]2CC[C@@]1(C)O`, for which the “Elastase release (% of DMSO control)” value in series [1] was 115.5%. Moreover, the CC50 in series [2], in series [3], in series [4] and in series [5] was above 10 µg/mL throughout.

For `C=C1CCCC(C)(C)[C@@H]1C[C@H](O)/C(C)=C/CC[C@@H]1[C@@]2(C)CCCC(C)(C)[C@@H]2CC[C@@]1(C)O`, in series [1], the “Elastase release (% of DMSO control)” value is 132.7%. Also, the CC50 in series [2] is 6.4 µg/mL (≈ 14.4 µM); in series [3], 7.8 µg/mL (≈ 17.5 µM); in series [4] it was 4 µg/mL (≈ 8.99 µM); in series [5], 5.7 µg/mL (≈ 12.8 µM).

Consider `C=C1CCCC(C)(C)[C@@H]1CC/C(=C/CC[C@@H]1[C@@]2(C)CCCC(C)(C)[C@@H]2CC[C@@]1(C)O)COC(=O)c1ccccc1`, for which the “Elastase release (% of DMSO control)” value in series [1] amounted to 75.6%. Moreover, the CC50 in series [2], in series [3], in series [4] and in series [5] was above 10 µg/mL each time.

On to `C=C1CCCC(C)(C)[C@@H]1CC[C@](C)(O)[C@@H]1CCC2[C@@](C)(CC[C@H]3C(C)(C)CCC[C@]23C)O1` (some centres undefined), for which, in series [1], the “Elastase release (% of DMSO control)” value amounted to 81.3%. Besides, the CC50 in series [2], in series [3], in series [4] and in series [5] was above 10 µg/mL in each case.

Turning to `C=C1CCCC(C)(C)[C@@H]1CC(=O)/C(C)=C/CC[C@@H]1[C@@]2(C)CCCC(C)(C)[C@@H]2CC[C@@]1(C)O`, in series [1], the “Elastase release (% of DMSO control)” value was determined as 95.1%. Also, the CC50 was 5.3 µg/mL (≈ 12 µM) in series [2], 10 µg/mL (≈ 22.6 µM) in series [3], 8.5 µg/mL (≈ 19.2 µM) in series [4] and 6.8 µg/mL (≈ 15.4 µM) in series [5].

Take `C=C1CCCC(C)(C)[C@@H]1C[C@@H](OC(=O)c1ccccc1)/C(C)=C/CC[C@@H]1[C@@]2(C)CCCC(C)(C)[C@@H]2CC[C@@]1(C)O`: in series [1], the “Elastase release (% of DMSO control)” value came to 85.6%. The CC50 in series [2], in series [3], in series [4] and in series [5] was above 10 µg/mL each time.

Turning to `C=C1CCCC(C)(C)[C@@H]1CC/C(C)=C/CC[C@@H]1[C@@]2(C)CCCC(C)(C)[C@@H]2CC[C@@]1(C)O` [AMBREIN], the IC50 in series [1] (Homo sapiens, Neutrophil) came out at 4.6 µg/mL (≈ 10.7 µM). For the same compound, the CC50 in series [2], in series [3], in series [4] and in series [5] was above 10 µg/mL each time.

In the case of `COc1cccc2c1C(=O)c1c(O)c3c(c(O)c1C2=O)C[C@@](O)(C(=O)CO)C[C@@H]3O[C@H]1C[C@H](N)[C@H](O)[C@H](C)O1` [DOXORUBICIN], the CC50 in series [2] came out at 0.21 µg/mL (≈ 0.386 µM); in series [3], 0.12 µg/mL (≈ 0.221 µM); in series [4] it was 0.12 µg/mL (≈ 0.221 µM); in series [5], 0.11 µg/mL (≈ 0.202 µM).

As for `O=c1c(-c2ccc(O)cc2)coc2cc(O)cc(O)c12` [GENISTEIN], in series [1], the “Elastase release (% of DMSO control)” value was 51.6%.
